These results are taken from ChEMBL document CHEMBL1128695, “Synthesis and antiviral activity of 8-aza analogs of chiral [2-(phosphonomethoxy) propyl]guanines” (J Med Chem, 1995).

SMILES strings stand for the structures.

Assay [1] deals with MT4. Nature of the assay: Protection of MT-4 cells against the cytopathic effect of HIV-2 (8 days). The assay is classed as functional, cell-based. Particulars: Homo sapiens, MT4, 192 h. The essentials:
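MT-4 cells (1×10^4/well, RPMI/10% FCS) with compound dilutions, infected with HIV-2 ROD at 100 CCID50 (MOI 0.01). Stock from persistently infected CEM supernatant.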
For orientation: Protection from cytopathic effect is a common read-out in antiviral testing.

Assay [2] concerns MT4. Description: Cytotoxic concentration required to reduce viability of mock-infected MT-4 cells (4 days). Particulars: Homo sapiens, MT4, 96 h. The assay is classed as functional. The essentials:
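Mock-infected MT-4 cells, 1×10^4/well, incubated with serial compound dilutions (DMSO stock 100 mg/mL diluted in RPMI/10% FCS) for 4 days at 37 °C, run alongside the antiviral test.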

In assay [3] the test system is MT4. Description: Protection of MT-4 cells against the cytopathic effect of HIV-1 (4 days). The assay is classed as functional, cell-based. To be noted: Homo sapiens, MT4, 96 h. A digest of the protocol:
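MT-4 cells (1×10^4/well, RPMI/10% FCS) with compound dilutions, infected with HIV-1 IIIB at 100 CCID50 (MOI 0.01). Stock from persistently infected H9/IIIB supernatant, titrated in C8166 by syncytia scoring.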

A short description of assay [4]: Selectivity Index measured as the ratio of CC50 to that of EC50 (HIV-2) values. Type of assay: functional. A digest of the protocol: (§1)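 HIV-2 ROD (100 CCID50, MOI 0.01) infected 1×10^4 MT-4 cells per well in RPMI/10% FCS containing compound dilutions, made from a 100 mg/mL DMSO stock. After 8 days at 37 °C, MTT read viability. […] The CC50 comes from parallel mock-infected MT-4 cultures by MTT over 4 days. The index is the CC50/EC50 ratio.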

Assay [5] can be described thus: Selectivity Index measured as the ratio of CC50 to that of EC50 (HIV-1) values. The assay is classed as functional. A digest of the protocol: (§2)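 HIV-1 IIIB (100 CCID50, MOI 0.01) was added to 1×10^4 MT-4 cells per well in RPMI/10% FCS with serial compound dilutions, made from a 100 mg/mL DMSO stock. After 4 days at 37 °C, viable cells were counted by MTT. […] SI = CC50/EC50.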

Assay [6] can be described thus: Selectivity Index measured as the ratio of CC50 to that of EC50(HIV-2) values. Type of assay: functional. The essentials:
as §1

Assay [7] in a line: Selectivity Index measured as the ratio of CC50 to that of EC50(HIV-1) values. The assay is classed as functional. The essentials: as §2

For `C[C@H](Cn1nc2nc(N)nc(O)c2n1)OCP(=O)(O)O`, the EC50 in assay [1] and in assay [3] was above 400 µM each time. This compound also registered a CC50 in assay [2] above 400 µM.
Regarding `C[C@@H](Cn1nnc2c(O)nc(N)nc21)OCP(=O)(O)O`, the Selectivity index was above 32 in assay [4] and above 33 in assay [5]. For the same compound, the EC50 in assay [1] was 12.5 µM; in assay [3] it was 12 µM. This compound also came in with a CC50 in assay [2] above 400 µM.
With `Nc1nc2c(ncn2CCOCP(=O)(O)O)c(=O)[nH]1` [GS-438], the Selectivity index in assay [4] amounted to 12; in assay [5], 12.6. Also, the EC50 in assay [1] is 0.2 µM; in assay [3] it was 0.19 µM. Half-maximal cytotoxicity in assay [2] (CC50) was put at 2.4 µM.
As to `C[C@H](Cn1nnc2c(O)nc(N)nc21)OCP(=O)(O)O`, the Selectivity index in assay [4] is 2; in assay [5], above 4.3. Further, the EC50 in assay [1] is 200 µM; in assay [3], 93 µM. Moreover, in assay [2], the CC50 is above 400 µM.
The like results for `C[C@@H](Cn1cnc2c(O)nc(N)nc21)OCP(=O)(O)O` were, in that order, above 89, above 89, 4.5 µM, 4.5 µM and above 400 µM.
Consider `C[C@@H](Cn1nc2nc(N)nc(O)c2n1)OCP(=O)(O)O`, for which the Selectivity index was above 5.5 in assay [6] and above 7.5 in assay [7]. In addition, the EC50 stood at 73 µM in assay [1] and 53 µM in assay [3]. The CC50 in assay [2] is above 400 µM.
For `C[C@H](Cn1cnc2c(O)nc(N)nc21)OCP(=O)(O)O`, the Selectivity index was found to be 1.6 in assay [4] and 2.5 in assay [5]. The values for the EC50 in assay [1] and in assay [3] were 30 µM and 19 µM, respectively. Moreover, the CC50 in assay [2] is above 48 µM.
`Cc1cn([C@H]2C[C@H](N=[N+]=[N-])[C@@H](CO)O2)c(=O)[nH]c1=O` [ZIDOVUDINE]: in assay [2], the CC50 is above 20 µM.

What is called EC50 is the concentration needed to bring the measured effect to its halfway point. Read a high EC50 as weaker potency. For orientation: CC50 means the concentration at which the toxic effect on the cells reaches its halfway point.
